Results from the EternaBench riboswitch data.

System: MS2 coat protein
Experiment: apparent Kd, MS2 coat protein; higher = weaker binding; RNA-MaP array; FMN 200 µM where present
Procedure, shortened: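 The apparent Kd is the median of filtered binding-curve fits, one per cluster, to green signal normalised to red-channel RNA signal and control-cluster median Fmax. The clusters were on Illumina sequencing chips, and stalled E. coli RNA polymerase had transcribed the designs on them. Titration used SNAP-549-labelled MS2 coat protein from 0.7 or 1.5 nM, doubling to 3 µM, without and then with constant ligand, in 100 mM Tris-HCl pH 7.5, 80 mM KCl, 4 mM MgCl2, BSA, DTT, yeast tRNA and Tween-20.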

[1] = designed as: OFF switch for flavin mononucleotide, no ligand
[2] = ligand present: flavin mononucleotide, designed as: OFF switch for flavin mononucleotide
[3] = designed as: ON switch for flavin mononucleotide, no ligand
[4] = ligand present: flavin mononucleotide, designed as: ON switch for flavin mononucleotide

| Sequence | apparent Kd [1] [nM] | apparent Kd [2] [nM] | apparent Kd [3] [nM] | apparent Kd [4] [nM] |
| --- | --- | --- | --- | --- |
| AAUUUCAGAUGAGGAUAUUGACAUGAGGAUCACCCAUGUAUUUGGGAAUGUUUACUGAAUUCUUACGAGAAGGUAUACGAACUU | 296 | 200 |  |  |
| AAUUUACAGCUAGGAUAUACAUGAGGAUCACCCAUGUAACGAUCGGAUCUUAUGAUCGUAUCCGUGUAGAAGGAGCAAAUAAGA | 6.46 | 6.39 |  |  |
| CAGGUAGACUGAGGAUAUACACUAAACAGCUAGUCUAUCUAGCUGCCUACAUGAGGAUCACCCAUGUAGAAGGCAGUCUGCCUG | 15.8 | 18.2 |  |  |
| CGUCAGUGAGGAUAUGGUAUCGUGUACAUGAGGAUCACCCAUGUUUCUUGGGACUAUAUACUAGAAGGCACUGACG | 16 | 35.3 |  |  |
| UUUAUACAUGAGGAUCACCCAUGUCAACAAAGUCGAGGAUAUGGGCAUAUUAUCUUAUUUCCAGAAGGCGAAUUCU |  |  | 233 | 73.3 |
| UUGUUGUAUGUAGGAUAUGCAUAUUGUUAUUAUGCAGAAGGACAUGAGGAUCACCCAUGUAUGUUAUUAUUAUGUGUUAUGUGU | 39.3 | 63.9 |  |  |
| GAGUGGAGGUAAGGAUAUACAAUGAUAAUCACAGUAGAAGGUACUAACAUGAGGAUCACCCAUGUAGGACUAUACCAGAGAGGG |  |  | 17.4 | 18 |
| CAUGUCCUCACAGGAUAUGCACCACUUUGUGGUGCAGAAGGGUGGUAACAUGAGGAUCACCCAUGUGGACAUGAUAUAUUUAAU |  |  | 523 | 294 |
| AGAUCACAUGAGGAUCACCCAUGUGAGGAUAUAGAUUCAAGAGCUUCGGCUCUAAAGUCUAGAAGGCGCUAUGA | 25.1 | 25.6 |  |  |
| AAGAAACAUGAGGAUCACCCAUGUGAGGAUAUGAAAAAGAAAAGAAAAGAAAGAAGAAUCAGAAGGCACAAAGC | 26 | 32.7 |  |  |
| UUGAUUAUACAAGGAUAUCUAUUGUAAUUGAGACUUACAUGAGGAUCACCCAUGUUAAUAUUUUUAGAGAAGGUGUAUUUUCAG |  |  | 32.3 | 22.9 |
| UAGAAUCGAGGAUAUACAUGAGGAUCACCCAUGUGUGGCCAUACUGUGUGGUCGUCAGGUAGAAGGCGAUUAUA | 72.3 | 22.6 |  |  |
| AAUUAGGUCACAGGAUAUACUACAUCCAAUGCUGUAGAAGGGUGACACAUUCUGUGCAGACAUGAGGAUCACCCAUGUAACCAC |  |  | 27.9 | 12.8 |
| AUGCUUCACACAGGAUAUACAUGAGGAUCACCCAUGUGUGGGCGGUAGCUCGAAAGAGCUACCGGGUAGAAGGGUGUGAAGCAU | 27.1 | 132 |  |  |
| GAUCAACAUGAGGAUCACCCAUGUGAGGAUAUGAUACUAUGUACUUCGGUACAUAGUAUCAGAAGGCACAUUGA | 87.2 | 367 |  |  |
| AAGUUUAACGAAGGAUAUGGUUACAUGAGGAUCACCCAUGUAUUUUUUGUGAUCUUGUUUAAGUUCCAGAAGGUCGUAUACAUA | 95.4 | 305 |  |  |
| GCCAACUUAUGAGGAUAUGGCACCUUAUUGGUGCCAGAAGGCAUGUCUAUUGACAUGAGGAUCACCCAUGUAUUAUAGUUGGCA |  |  | 715 | 159 |
| CCGGAAAUGAAGGAUAUAGGUGUCGAUAGACACCUAGAAGGUCAUACAUGAGGAUCACCCAUGUGUCCUACCGG | 16.1 | 30.6 |  |  |
| GUAGCUAUCGGAGGAUAUUCAUACCGGAAACGGACAUGAGGAUCACCCAUGUGUCGAAAGCCUUGGGAGAAGGUCGAUAGCUAC |  |  | 260 | 87.4 |
| CAGGUCUGAGGAUAUCCAUCUUCAUACAUGAGGAUCACCCAUGUUUACCUCUGGGUUUUCGGAGAAGGCAGUUUUU | 354 | 397 |  |  |
| UUACUUCAUGAGAAGGACAUGAGGAUCACCCAUGUAGGAUAUCGUGGGAGACUGGUAUUGAAUCUUCGGAUUCAAUACCUGUCU |  |  | 59.7 | 9.3 |
| GGGUACAUCGGAGGAUAUCAUGUAAAUACAUGAGGAUCACCCAUGUCGACGGAGACAUCGGAGAUUGAGAAGGCCGAUGUACCG |  |  | 42.2 | 367 |
| AUACUUAAUGAAGGAUAUCUCAGCAUAAACCUGAGAGAAGGUCAUUAUUACAUGAGGAUCACCCAUGUUGUAGUUAAUGGGUAA | 352 | 341 |  |  |
| UGAGCUUGUGUGAGGAUAUGAGUUCGGAAAUGAGCUUAGAAGGCACAUGAGGAUCACCCAUGUAAGCGAGUUCG | 72.2 | 74.7 |  |  |

| Sequence | apparent Kd [1] [nM] | apparent Kd [2] [nM] | apparent Kd [3] [nM] | apparent Kd [4] [nM] |
| --- | --- | --- | --- | --- |
| ACGAAACAUGAGGAUCACCCAUGUGCUUAAAGUGUAGGAUAUGGGAUAGCCUAGGUAGUCUCAGAAGGGCACCAAU |  |  | 45.1 | 22.5 |
| GUAGCAUACAGAGGAUAUUCAAAACCGGAAACGGACAUGAGGAUCACCCAUGUGGCGAAAGCCAGGGAGAAGGCUGAAUGCUAC |  |  | 32.8 | 14.8 |
| UGAUCACAUGAGGAUCACCCAUGUCAGGAUAUCUACAUUGAAGCUGCGGCUUCAAUGUAGAGAAGGGAUAUAAU | 99 | 229 |  |  |
| CCUAAGGAGGCAGGAUAUAGUGUGGUGGCCGGGCUCCCACGGCGAGCGGCACUAGAAGGGUCGCUACAUGAGGAUCACCCAUGU |  |  | 25 | 17.3 |
| GUAGUGUGAGGAUAUGAUUAAUAGAAGGGAAUGCGACUGCAUCAGAAGGCACAUGAGGAUCACCCAUGUAUGAA | 19.5 | 29.2 |  |  |
| GGAGCCGGCACUGAGGAUAUUCAUAUUAAAACAUGAGGAUCACCCAUGUAGGCCAGAAGGCCUUGGGAGAAGGCAGGUCGGCCCG |  |  | 381 | 28.4 |
| GAAAAUACAUGAGGAUCACCCAUGUAGGAUAUCGCUAUUGUAAUCAUGUUACAUGAUUACAAUAGCGAGAAGGACGUGAGAAAG | 24.7 | 22.3 |  |  |
| CAGCUACCCAGUAUGGGUAUUUUUACAGAAGGCCAGGCACAUGAGGAUCACCCAUGUCAAGUUAUGGAGGAUAUGUUAGUGUAU |  |  | 8.25 | 4.76 |
| UAGAAGUCAGGAUAUGCAUGGCGGGACUUGCGUCGUGGCGUGCAGAAGGGACAUGAGGAUCACCCAUGUAAAGC | 49 | 43 |  |  |
| UACCCACAUGGGUAGUGGCAGCGUGAGGAUAUGGGUUGGAUACAUGAGGAUCACCCAUGUUCCUCCUAGAAGGCACUUGUAACC |  |  | 138 | 24.8 |
| GGGCCGUAGUAGAAGGGAUAUACGAUUGGUAUAUCAGGAUAUACAUGAGGAUCACCCAUGUUCUAACAGUGAUAGUCCUCCCUA | 23 | 54.8 |  |  |
| CAGUACUGAGGAUAUACAUGAGGAUCACCCAUGUGCUCUAGCUAGGAUACUAGCAUUAGUAGAAGGCAGUACUG | 15 | 136 |  |  |
| AUAUGAGAAGCAGGAUAUGUGAAAAAAAAACAUACAGAAGGGUUUAUGGAAAAACAUGAGGAUCACCCAUGUUCUUUGUGAUGA |  |  | 33.5 | 32.4 |
| GCUGCAUAUGAGAAGGCGAUCAUGAAACAUGAUCGAGGAUAUCAUGUAAACAUGAGGAUCACCCAUGUAUGGGUAUUAAGCAGC |  |  | 282 | 50.5 |
| UAUUAUCACGAAGGAUAUGCUUACAUGAGGAUCACCCAUGUAUGUAUAUUGAUCCAGCGUUUUGAGCAGAAGGUCGUGAGUAAA | 20.1 | 74.3 |  |  |
| GGUGGACAUGAGGAUCACCCAUGUGAGGAUAUCGGCCGGCUCGUGGUGGCUGGCUUCUCGAGAAGGCGCAUAGU | 69.4 | 118 |  |  |
| UUCCUGGUGUAGAAGGAGGCCGAGCUCAAGCGGACGUCCUGAAUUGCGGGCCUAGGAUAUACAUGAGGAUCACCCAUGUACGGA | 39.8 | 111 |  |  |
| CACGGCUUAGGAUAUACAUGAGGAUCACCCAUGUGGGAAAGCCAAGGCGUGGUAAAGUGUAGAAGGAAGAAGGA | 13.4 | 14.9 |  |  |
| GCCAACUUAUGAGGAUAUGGCACCUUAUUGGUGCCAGAAGGCAUGUGUAUUCACAUGAGGAUCACCCAUGUAUUAUAGUUGGCA |  |  | 498 | 48.1 |
| CGCAAGUAUACAUGAGGAUCACCCAUGUCAGAUAGGGUAAUCAGAAGGUACAAUUAGAGAUAGAGUAAGGAUAUGAAAUUUGCG |  |  | 865 | 314 |
| GUACUGAGGCUUUGCUUUAGUCGUACAUGAGGAUCACCCAUGUAGGAUAUGGUAGGCUUUGCUUACCAGAAGGACAGAGUGAUC | 168 | 85.7 |  |  |
| UAUUUUAACUAAGGAUAUCUAUAUUAUUUUGAAACAUGAGGAUCACCCAUGUUCAUGGGAUUAUAAGAGAAGGUAGAUGAAUAA |  |  | 27.5 | 11.7 |
| GAGCUAUGAGGAUAUGCAUAUAUACGGAUUCGUGUAGUACUACAUGAGGAUCACCCAUGUAGAAGGCGUGGCAG | 13.1 | 15.1 |  |  |
| CCCACGAGCGUAGGAUAUACAUGAGGAUCACCCAUGUAGGCACAAUGUCCCAGCUAGUGACCAGUGUAGAAGGACGUGUCUGGG | 50.8 | 107 |  |  |
